Reference: paper PMC5443258 (Cancer cell, 2017)
Where a SMILES comes first, the peptide text is derived from it. Where no end group is shown, it is not given here. [ ]: non-standard residue; d: D form.

Columns and labels:
ERG_Y373A = ERG_Y373A (Homo sapiens, UniProt P11308, Y373A); assay: biochemical
ERG:AR interaction = target: T1, ERG:AR interaction (Homo sapiens, UniProt P11308); assay: In vitro peptide competitive pull-down, ERG:AR; type: biochemical; conditions: cell-free, Halo-ERG and GST-AR, increasing peptide concentrations, immunoblot
T1 sequence (P11308 1-479): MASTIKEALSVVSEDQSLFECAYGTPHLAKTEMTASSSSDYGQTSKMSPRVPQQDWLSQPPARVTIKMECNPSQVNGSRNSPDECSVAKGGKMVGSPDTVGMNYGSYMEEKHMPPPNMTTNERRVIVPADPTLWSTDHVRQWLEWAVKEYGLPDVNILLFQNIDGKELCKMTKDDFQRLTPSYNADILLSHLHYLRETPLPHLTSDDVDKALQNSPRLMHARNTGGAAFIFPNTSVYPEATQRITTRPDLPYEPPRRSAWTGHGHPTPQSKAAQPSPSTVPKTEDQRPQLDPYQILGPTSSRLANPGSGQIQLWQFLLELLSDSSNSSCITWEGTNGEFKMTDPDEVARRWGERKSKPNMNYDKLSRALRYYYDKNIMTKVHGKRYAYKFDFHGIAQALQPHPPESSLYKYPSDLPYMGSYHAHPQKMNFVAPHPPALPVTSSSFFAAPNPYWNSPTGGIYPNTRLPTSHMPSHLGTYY

ERG protein = target: T2, ERG protein (Homo sapiens, UniProt P11308); assay: Biolayer interferometry
T2 sequence (P11308 1-479): T1 sequence (P11308 1-479)

ERG:EBS DNA interaction = ERG:EBS DNA interaction (Homo sapiens, UniProt P11308)
ERG:DNA-PKcs interaction = target: T3, ERG:DNA-PKcs interaction (Homo sapiens, UniProt P11308); assay: Co-immunoprecipitation from VCaP xenograft tumors after single dose; type: in vivo, mice; conditions: single 25 mg/kg dose IP, three and six hours post injection, co-IP immunoblot
T3 sequence (P11308 33-479 limits assumed): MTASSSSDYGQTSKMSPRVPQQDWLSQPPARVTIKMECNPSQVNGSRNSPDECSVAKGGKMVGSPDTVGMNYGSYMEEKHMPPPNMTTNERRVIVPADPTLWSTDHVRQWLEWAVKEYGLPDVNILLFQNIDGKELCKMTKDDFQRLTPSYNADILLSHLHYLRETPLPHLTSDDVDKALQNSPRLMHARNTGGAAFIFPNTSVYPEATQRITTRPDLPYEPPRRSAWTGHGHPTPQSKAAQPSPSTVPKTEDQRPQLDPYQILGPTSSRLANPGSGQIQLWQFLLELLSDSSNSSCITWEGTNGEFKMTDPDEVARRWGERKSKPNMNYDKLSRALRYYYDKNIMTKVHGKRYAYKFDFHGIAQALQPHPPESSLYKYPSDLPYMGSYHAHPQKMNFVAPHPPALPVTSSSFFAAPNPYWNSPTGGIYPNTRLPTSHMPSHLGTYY

[1] = target: T4, ERG protein in VCaP cells (Homo sapiens, UniProt P11308); assay: Cellular thermal shift assay; type: cell-based; conditions: 50°C, 3 hours treatment
T4 sequence (P11308 33-479 limits assumed): T3 sequence (P11308 33-479 limits assumed)

[2] = target: T5, ERG protein in PC3-ERG cells (Homo sapiens, UniProt P11308); assay: Immunoblot of ERG protein in PC3-ERG cells; type: cell-based; conditions: even at 5 μM concentration
T5 sequence (P11308 1-479): T1 sequence (P11308 1-479)

[3] = target: T4, ERG protein in VCaP cells; type: cell-based
VCaP xenografts = assay: VCaP xenograft mouse model; type: in vivo, mice; conditions: 25 mg/kg, IP-Western blot, compared to mutant peptide
Outline: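 Mice carried VCaP xenografts staged for three weeks, with 10 per group. Test compound or mutant control peptide was given IP at 25 mg/kg daily. Tumors were collected 24 h after the final dose and lysed in MOPS pH 7.0 buffer with phosphatase and protease inhibitors. For IP-Western, 0.5–1.0 mg lysate was precleared, incubated with 2 μg anti-ERG at 4°C for 4 h, then with protein A/G beads overnight, and immunoblotted.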

VCaP cells = system: VCaP cells; set-up: species or system chicken; conditions: in vivo, 25 mg/kg
[4] = system: ERG recruitment to chromatin; assay: ChIP and ChIP-seq in VCaP cells; type: cell-based
Outline: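 VCaP cells were exposed to 50 μM test compound or mutant control peptide for 12 h. Cells were cross-linked in 1% formaldehyde for 10 min, quenched with glycine, and sonicated to ~200 bp fragments. Chromatin from 5×10^6 cells was incubated with antibody overnight at 4°C, and crosslinks were reversed at 67°C for 4–5 h. ChIP-seq ERG signal was normalized and taken at summits of 4th-quartile peaks (mutant-control sample), ±400 bp.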

[5] = target: T6, ERG protein in HUVEC cells (Homo sapiens, UniProt P11308); assay: Cellular thermal shift assay; type: cell-based
T6 sequence (P11308 1-479): T1 sequence (P11308 1-479)

[6] = target: T7, ERG protein in RWPE1-ERG cells (Homo sapiens, UniProt P11308); assay: Immunoblot of ERG protein in RWPE1-ERG cells; type: cell-based; conditions: even at 5 μM concentration
T7 sequence (P11308 33-479 limits assumed): T3 sequence (P11308 33-479 limits assumed)

Compound | Kd (ERG_Y373A) [µM] | disruption of direct ERG:AR interaction (ERG:AR interaction) | Kd (ERG protein) [µM] | disruption of ERG:EBS DNA interaction (ERG:EBS DNA interaction) | ERG:DNA-PKcs interaction in xenograft tumors (ERG:DNA-PKcs interaction) | solubility of ERG protein, isothermal dose-response [1] | effect on ERG protein in PC3-ERG cells [2] | ERG protein half-life in the presence of cycloheximide [3] | ERG protein in VCaP xenograft tumors after 18 days treatment (VCaP xenografts) | ERG-mediated invasion in CAM (VCaP cells) | average ERG ChIP-seq signal for 4th quartile peaks ([4]; 50 μM, 12 hours, compared to mutant peptide) | ERG and DNA-PKcs enrichment at ERG-regulated genomic loci (ChIP) ([4]; 12 hours treatment) | thermal shift of soluble ERG protein in HUVEC cells (CETSA) [5] | effect on ERG protein in RWPE1-ERG cells [6]
LPPYLFT [EIP1] | > 100 | disrupted | 0.6 | effectively disrupted | – | – | – | – | – | – | – | – | – | –
LSFGSLP [EIP2] | – | disrupted | 1.8 | – | – | – | – | – | – | – | – | – | – | –
CC(C)C[C@@H](NC(=O)[C@H]1CCCN1C(=O)[C@H]1CCCN1C(=O)[C@@H](Cc1ccc(O)cc1)NC(=O)[C@@H](CC(C)C)NC(=O)[C@@H](Cc1ccccc1)NC(=O)[C@H](N)[C@H](C)O)C(=O)O [RI-EIP1] (H-[dT][dF][dL][dY][dP][dP][dL]-OH) | – | – | 0.94 | – | blocked | increased in a dose-dependent fashion | destabilized | significantly shortened | degradation of ERG protein | blocked | markedly reduced | inhibited | no clear thermal shift | destabilized
CC(C)C[C@@H](NC(=O)[C@@H](CO)NC(=O)[C@@H](Cc1ccccc1)NC(=O)CNC(=O)[C@@H](CO)NC(=O)[C@@H](CC(C)C)NC(=O)[C@H]1CCCN1)C(=O)O [RI-EIP2] (H-[dP][dL][dS]G[dF][dS][dL]-OH) | – | – | 1.28 | – | – | – | destabilized | – | – | – | – | – | – | destabilized
